Holding throughout (type): functional, cell-based
Assay [1] concerns L1210. The assay can be described thus: Dose required to inhibit cell growth was determined against L1210 cell line of murine lymphocytotic leukemia. The following applies: Mus musculus. Summed up: (§1)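 Alamar Blue growth assay. (1–5) × 10^3 cells per well preincubated 24 h, then exposed to increasing drug concentrations for 72 h at 37 °C. Medium replaced with PBS containing 20% Alamar Blue, fluorescence read at 485/590 nm. IC50 is the dose inhibiting growth by 50%.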

Assay [2] concerns HT-29. The assay can be described thus: Dose required to inhibit cell growth was determined against HT-29 cell line of human adenocarcinoma. In short, it runs like this:
as §1

In assay [3] the test system is K562. The assay can be described thus: Dose required to inhibit cell growth was determined against K562 cell line of chronic myelogenous leukemia. The following applies: Homo sapiens. In short, it runs like this: as §1
For assay [4], the system named is MDA-MB-231. As to the kind of experiment: Dose required to inhibit cell growth was determined against MDA-MB-231 cell line of human non-hormone dependent breast carcinoma. In short, it runs like this:
as §1

Assay [5] relates to CHO. As to the kind of experiment: Dose required to inhibit cell growth was determined against CHO cell line. The following applies: Cricetulus griseus. Summed up:
as §1

In assay [6] the test system is P388. The assay can be described thus: Dose required to inhibit cell growth was determined against P388D1 cell line of murine lymphocytotic leukemia. The following applies: Mus musculus. In short, it runs like this:
as §1

The subject of assay [7] is LoVo. The assay can be described thus: Dose to inhibit cell growth determined against LoVo cell line of human adenocarcinoma. Summed up:
as §1

The test system of assay [8] is LoVo. The assay can be described thus: Dose required to inhibit cell growth was determined against LoVo cell line of human adenocarcinoma; NA= Not active represents IC50 >400 uM. Summed up: (§2)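 Alamar Blue growth-inhibition assay. Cells ((1–5) × 10³ per well) were preincubated for 24 h, then exposed to increasing drug concentrations for 72 h at 37 °C. Alamar Blue (20%) was added and fluorescence read at ex 485 / em 590 nm. IC50 is the dose inhibiting growth by 50%. Means of ≥3 independent determinations.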

Assay [9] has as its system MDA-MB-231. The assay can be described thus: Dose required to inhibit cell growth was determined against MDA-MB-231 cell line of human non-hormone dependent breast carcinoma; NA= Not active represents IC50 >400 uM. In short, it runs like this: as §2
Assay [10] concerns P388. As to the kind of experiment: Dose required to inhibit cell growth was determined against P388D1 cell line of murine lymphocytotic leukemia; NA= Not active represents IC50 >400 uM. The following applies: Mus musculus. Summed up: as §2
For assay [11], the system named is MDA-MB-231. The assay can be described thus: Dose required to inhibit cell growth was determined against MDA-MB-231 cell line of human non-hormone dependent breast carcinoma; Not active represents IC50 >400 uM. Summed up: as §2
The test system of assay [12] is CHO. The assay can be described thus: Dose required to inhibit cell growth was determined against CHO cell line; Not active represents IC50 >400 uM. The following applies: Cricetulus griseus. In short, it runs like this: as §2

Structures are written as SMILES. pIC50: −log10 of the molar value. Calls of active or inactive are those of the source. The calls are words filed in the database; no cut-off is given here.

Among the data in ChEMBL document CHEMBL1134792, “Antimitotic antitumor agents: synthesis, structure-activity relationships, and biological characterization of N-aryl-N'-(2-chloroethyl)ureas as new selective alkylating agents” (J Med Chem, 2001) are IC50 and NA values, retold here.

The term pIC50 denotes the IC50 on a negative log10 scale, so that one unit is a factor of ten. Lower therefore signals a high IC50.

Regarding `CC(C)(C)Cc1ccc(NC(=O)NCCCl)cc1`, the pIC50 is 4.72 in [1]; 4.44 in assay [2]; 4.68 in [3]; 4.47 in [4]; 4.46 in [5].

As for `O=C(NCCCl)Nc1ccc(Br)cc1`, the pIC50 was 5.09 in assay [1]; 5.00 in assay [6]; 5.05 in assay [2]; 5.34 in [3]; 4.96 in assay [7]; 5.00 in [4]. The negative-log IC50 (pIC50) in [5] is 5.00.

`CCCCc1ccc(NC(=O)NCCCl)cc1`: the pIC50 was 4.92 in assay [1]; 5.00 in assay [6]; 4.66 in [2]; 5.00 in [3]; 5.00 in assay [7]; 4.72 in assay [4]. In [5], the pIC50 is 4.74.

In the case of `Cc1cc(C)c(NC(=O)NCCCl)c(C)c1`, the NA result in assay [8], in assay [9] and in [10] was “inactive” in each case.

`CCCNC(=O)Nc1ccc(C(C)C)cc1`: the pIC50 is 4.85 in assay [1], 4.12 in [2], 4.28 in [3] and 3.88 in assay [5]. Further, in assay [11], the NA result is “inactive”.

Take `CCc1ccc(NC(=O)NCCCl)cc1`: the pIC50 in assay [1] was 5.57; in assay [6] it was 5.28; in assay [2], 5.19; in assay [3], 5.60; in assay [7] it was 5.49; in assay [4] it was 5.30. For the same compound, the pIC50 in [5] is 5.19.

Take `CCCNC(=O)Nc1ccc(C(C)(C)C)cc1`: the pIC50 is 5.27 in [1]; 4.46 in assay [2]; 4.52 in [3]; 3.88 in assay [4]; 3.88 in assay [5].

For `Cc1ccc(NC(=O)NCCCl)cc1`, the pIC50 in assay [1] was 4.80; in assay [6] it was 4.52; in [2] it was 4.64; in assay [3], 4.80; in assay [7], 4.70; in [4] it was 4.60. The compound also showed a pIC50 in assay [5] of 4.59.

For `CCCNC(=O)Nc1ccc(C(C)CC)cc1` (stereo not given), the NA entry in assay [12] and in assay [11] was “inactive” throughout. The values for the pIC50 in [1], in assay [2] and in assay [3] were 4.52, 3.88 and 3.97, respectively.

As to `O=c1[nH]c2ccccc2c(=O)n1CCCl`, the NA result in assay [8], in [9] and in assay [10] was “inactive” in each case.

Take `CC(C)CCc1ccc(NC(=O)NCCCl)cc1`: the negative logarithm of the IC50 (pIC50) in assay [1] is 4.85; in assay [2], 4.48; in [3] it was 4.82; in [4], 4.49; in assay [5], 4.72.

For `Cc1ccccc1NC(=O)NCCCl`, the NA entry in [8], in assay [9] and in [10] was “inactive” throughout.

Take `CCCCCCCCCCc1ccc(NC(=O)NCCCl)cc1`: the NA entry in assay [8], in [9] and in assay [10] was “inactive” each time.

For `CC(Cl)CNC(=O)Nc1ccc(C(C)(C)C)cc1` (stereo not given), the negative logarithm of the IC50 (pIC50) in assay [1] is 5.22; in assay [2] it was 4.68; in [3], 4.64; in [4], 4.28; in assay [5] it was 4.28.

With `Cc1cccc(NC(=O)NCCCl)c1`, the negative-log IC50 (pIC50) in [6] was 4.12; in assay [7] it was 4.22; in assay [4] it was 4.22.

Consider `CCNC(=O)Nc1ccc(C(C)CC)cc1` (stereo not given), for which the NA result in [12] and in [11] was “inactive” in each case. In addition, the results for the pIC50 in [1], in assay [2] and in [3] were 4.37, 3.88 and 4.00, respectively.

Take `Cc1ccc(NC(=O)NCCCl)cc1C`: the negative logarithm of the IC50 (pIC50) in [1] is 5.42; in [6], 5.38; in assay [2] it was 5.27; in assay [3], 5.46; in assay [7], 5.46; in [4], 5.14. The compound also showed a pIC50 in [5] of 5.06.

Turning to `CCCCCCCc1ccc(NC(=O)NCCCl)cc1`, the pIC50 was 4.89 in assay [1]; 4.74 in assay [6]; 4.60 in assay [2]; 4.80 in assay [3]; 4.82 in assay [7]; 4.52 in assay [4]. For the same compound, the pIC50 in assay [5] is 4.66.

On to `Cc1cccc(NC(=O)NCCCl)c1C`, for which the NA entry in assay [8], in assay [9] and in assay [10] was “inactive” in each case.

Consider `Cc1cccc(C)c1NC(=O)NCCCl`, for which the NA result in assay [8], in assay [9] and in assay [10] was “inactive” each time.

Turning to `O=C(NCCCl)Nc1cccc(I)c1`, the pIC50 in assay [1] was 4.57; in assay [6], 4.47; in assay [2], 4.62; in [3], 4.77; in [7], 4.44; in assay [4] it was 4.57. In addition, the pIC50 in assay [5] was 4.46.

Take `O=C(NCCCl)Nc1ccc(C2CCCCC2)cc1`: the pIC50 was 4.80 in assay [1]; 4.66 in assay [6]; 4.42 in [2]; 4.74 in [3]; 4.66 in assay [7]; 4.36 in [4]. The pIC50 in assay [5] was 4.64.

With `CCCCCCCCc1ccc(NC(=O)NCCCl)cc1`, the pIC50 in assay [6] was 4.49; in assay [7] it was 4.54; in [4], 4.48.

On to `O=C(NCCCl)Nc1ccc(Cl)cc1`, for which the pIC50 is 5.02 in assay [1]; 4.96 in assay [6]; 4.85 in assay [2]; 5.04 in [3]; 4.64 in assay [7]; 4.51 in [4]. In addition, the negative-log IC50 (pIC50) in assay [5] was 4.72.

On to `CCCc1ccc(NC(=O)NCCCl)cc1`, for which the pIC50 in assay [1] is 5.05; in [6] it was 4.96; in assay [2], 4.64; in [3], 5.09; in assay [7], 5.00; in [4] it was 4.74. The compound further gave a pIC50 in assay [5] of 4.72.

Turning to `CCCCCCCCCCCCc1ccc(NC(=O)NCCCl)cc1`, the NA result in [8], in assay [9] and in [10] was “inactive” each time.

Take `O=C(NCCCl)Nc1cccc2ccccc12`: the negative-log IC50 (pIC50) in assay [1] was 3.93; in [6], 3.89; in assay [3], 3.97; in assay [7], 3.82; in [4], 3.82; in [5], 3.97.

Turning to `Cc1cc(C)cc(NC(=O)NCCCl)c1`, the pIC50 in assay [1] is 5.06; in assay [6], 5.07; in assay [2] it was 4.70; in assay [3], 5.00; in assay [7] it was 5.06; in assay [4] it was 4.70. The compound further had a pIC50 in assay [5] of 4.61.

With `CC(C)Cc1ccc(NC(=O)NCCCl)cc1`, the pIC50 in [1] is 4.96; in assay [2], 4.68; in assay [3] it was 4.96; in assay [4], 4.62; in [5], 4.64.
